Key:
[1] = molecular target: hERG (KCNH2) (Homo sapiens, UniProt Q12809); assay: Displacement of dofetilide from human ERG at 10 uM; conditions: probe dofetilide
How it was run: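 hERG dofetilide assay, read out as percent inhibition at a single concentration of test compound.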

[2] = molecular target: T1, C-C chemokine receptor type 2 (Homo sapiens, UniProt P41597); assay: Displacement of [125I]MCP1 from human CCR2 preincubated 30 mins by human whole cell binding assay
How it was run: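 Whole cell binding to human CCR2, with a 30 min preincubation with compound.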
Target sequence in this assay (P41597 whole entry): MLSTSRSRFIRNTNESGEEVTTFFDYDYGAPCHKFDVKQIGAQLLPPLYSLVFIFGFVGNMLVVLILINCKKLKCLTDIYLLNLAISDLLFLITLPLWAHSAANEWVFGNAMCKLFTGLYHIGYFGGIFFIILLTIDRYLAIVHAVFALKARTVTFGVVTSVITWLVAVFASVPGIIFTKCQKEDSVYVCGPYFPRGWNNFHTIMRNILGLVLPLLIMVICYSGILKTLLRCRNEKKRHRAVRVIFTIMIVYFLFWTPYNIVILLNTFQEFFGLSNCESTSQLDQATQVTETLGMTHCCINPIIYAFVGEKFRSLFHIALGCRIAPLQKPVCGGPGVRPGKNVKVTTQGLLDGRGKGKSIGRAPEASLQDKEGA

[3] = Half life in human liver microsomes at 1 uM; type: ADME, Microsome
How it was run: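 Human liver microsome stability test, read out as half-life (t1/2, min) after a single low dose of compound.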

[4] = molecular target: T1, C-C chemokine receptor type 2; assay: Displacement of [125I]MCP1 from human CCR2 at 0.30 uM preincubated 1 hr by human whole cell binding assay
Target sequence in this assay (P41597 whole entry, looked up): as the sequence (P41597 whole entry) above

[5] = Apparent permeability from basolateral to apical side of MDCK cells; type: ADME, cell-based, Canis lupus familiaris; conditions: dog
[6] = Efflux ratio of permeability from basolateral to apical over apical to basolateral side of MDCK cells; type: ADME, cell-based, Canis lupus familiaris; conditions: dog
[7] = Apparent permeability from apical to basolateral side of MDCK cells; type: ADME, cell-based, Canis lupus familiaris; conditions: dog
[8] = molecular target: T1, C-C chemokine receptor type 2; assay: Displacement of [125I]MCP1 from human CCR2 preincubated 1 hrs by human whole cell binding assay
How it was run: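 Human CCR2 whole cell binding, with compound preincubated for 1 h before the binding read-out.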
Target sequence in this assay (P41597 whole entry): as above

[9] = molecular target: T1, C-C chemokine receptor type 2; assay: Displacement of [125I]MCP1 from human CCR2 at 0.30 uM preincubated 30 mins by human whole cell binding assay
Target sequence in this assay (P41597 whole entry, looked up): as the sequence (P41597 whole entry) above

[10] = molecular target: T1, C-C chemokine receptor type 2; assay: Displacement of [125I]MCP1 from human CCR2 at 0.30 uM by human whole cell binding assay
Target sequence in this assay (P41597 whole entry, looked up): as the sequence (P41597 whole entry) above

hERG (KCNH2), sequence (Q12809 whole entry): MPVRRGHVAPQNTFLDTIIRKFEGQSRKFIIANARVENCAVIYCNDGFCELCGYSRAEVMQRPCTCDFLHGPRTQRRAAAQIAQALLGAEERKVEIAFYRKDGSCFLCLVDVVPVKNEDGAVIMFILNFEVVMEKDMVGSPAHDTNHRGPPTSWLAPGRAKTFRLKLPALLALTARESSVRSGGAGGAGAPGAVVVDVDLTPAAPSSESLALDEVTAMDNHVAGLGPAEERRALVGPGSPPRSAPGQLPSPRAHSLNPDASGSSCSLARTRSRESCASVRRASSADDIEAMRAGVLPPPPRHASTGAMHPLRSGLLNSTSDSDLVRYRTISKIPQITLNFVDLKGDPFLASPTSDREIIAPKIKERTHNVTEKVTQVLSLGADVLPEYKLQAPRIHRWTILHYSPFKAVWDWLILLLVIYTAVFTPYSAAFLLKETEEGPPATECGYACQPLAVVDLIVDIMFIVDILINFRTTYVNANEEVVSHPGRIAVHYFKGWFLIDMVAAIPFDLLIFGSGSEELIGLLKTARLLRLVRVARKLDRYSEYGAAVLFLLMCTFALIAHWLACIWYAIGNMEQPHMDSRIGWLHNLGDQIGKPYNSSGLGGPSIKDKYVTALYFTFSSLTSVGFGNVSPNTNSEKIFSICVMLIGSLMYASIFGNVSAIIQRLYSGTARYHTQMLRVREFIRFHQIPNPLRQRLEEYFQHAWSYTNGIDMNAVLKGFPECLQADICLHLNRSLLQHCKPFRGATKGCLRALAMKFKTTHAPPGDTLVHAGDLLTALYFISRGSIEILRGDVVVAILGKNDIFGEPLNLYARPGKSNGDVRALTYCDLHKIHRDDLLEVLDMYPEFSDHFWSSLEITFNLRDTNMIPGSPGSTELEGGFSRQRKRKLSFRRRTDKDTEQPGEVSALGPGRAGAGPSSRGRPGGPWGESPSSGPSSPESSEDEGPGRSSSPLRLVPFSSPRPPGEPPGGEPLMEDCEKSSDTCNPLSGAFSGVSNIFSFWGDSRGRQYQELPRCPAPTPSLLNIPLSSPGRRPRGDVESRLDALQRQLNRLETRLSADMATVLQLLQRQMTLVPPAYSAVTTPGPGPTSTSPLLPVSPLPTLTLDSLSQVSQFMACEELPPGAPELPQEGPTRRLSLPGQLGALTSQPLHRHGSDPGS

IC50 [2] [nM] | half-life at 1 µM [3] [h] | IC50 [8] [nM] | Compound | inhibition at 10 µM [1] [%] | also measured
17.5 | – | – | CC(C)[C@]1(C(=O)N2C[C@@H]3C[C@H]2CN3C(=O)c2ccccc2)CC[C@@H](NC2CCOCC2F)C1 (stereo partly specified) | 0 | –
– | > 2 | – | CO[C@@H]1COCC[C@@H]1N[C@@H]1CC[C@@](C(=O)N2C[C@@H]3C[C@H]2CN3C(=O)C(C)(C)C)(C(C)C)C1 | 6 | Activity [4]: 40%
15.2 | 0.917 | – | CC(C)[C@]1(C(=O)N2C[C@@H]3C[C@H]2CN3C(=O)C2CCCCC2)CC[C@@H](NC2CCOCC2F)C1 (stereo partly specified) | 0 | –
3.5 | 1.3 | – | CC(OC(=O)N1C[C@@H]2C[C@H]1CN2C(=O)[C@@]1(C(C)C)CC[C@@H](NC2CCOCC2)C1)C(F)(F)F (stereo partly specified) | 2 | –
12.8 | > 2 | – | CC(CC(=O)N1C[C@@H]2C[C@H]1CN2C(=O)[C@@]1(C(C)C)CC[C@@H](NC2CCOCC2F)C1)C(F)(F)F (stereo partly specified) | 0 | Papp B→A [5]: 10.2 ×10⁻⁶ cm/s; efflux ratio [6]: 0.8; Papp A→B [7]: 11.8 ×10⁻⁶ cm/s
3.2 | 0.433 | – | CC(OC(=O)N1C[C@@H]2C[C@H]1CN2C(=O)[C@@]1(C(C)C)CC[C@@H](NC2CCOCC2F)C1)C(F)(F)F (stereo partly specified) | 3 | –
130 | > 2 | – | CC(C)[C@]1(C(=O)N2C[C@@H]3C[C@H]2CN3C(=O)C2CC2)CC[C@@H](NC2CCOCC2)C1 | 2.3 | –
75.9 | – | – | CC(C)[C@]1(C(=O)N2C[C@@H]3C[C@H]2CN3C(=O)N2CCCCC2)CC[C@@H](NC2CCOCC2F)C1 (stereo partly specified) | 0 | –
– | > 2 | 12.2 | CC(C)[C@]1(C(=O)N2C[C@@H]3C[C@H]2CN3C(=O)C2CCCC2)CC[C@@H](NC2CCOCC2)C1 | 2 | –
– | > 2 | – | CC(=O)N1C[C@@H]2C[C@H]1CN2C(=O)[C@@]1(C(C)C)CC[C@@H](NC2CCOCC2)C1 | 0 | Activity [9]: 1%
28 | 1.77 | – | CC(C)[C@]1(C(=O)N2C[C@@H]3C[C@H]2CN3C(=O)NC(C)(C)C)CC[C@@H](NC2CCOCC2F)C1 (stereo partly specified) | 0 | –
– | > 2 | 2.9 | CO[C@@H]1COCC[C@@H]1N[C@@H]1CC[C@@](C(=O)N2C[C@@H]3C[C@H]2CN3C(=O)OC(C)(C)C)(C(C)C)C1 | 0 | –
39.5 | 1.27 | – | CC(C)[C@]1(C(=O)N2C[C@@H]3C[C@H]2CN3C(=O)CC(C)(C)C)CC[C@@H](NC2CCOCC2F)C1 (stereo partly specified) | 0 | –
14.6 | > 2 | – | CC(C)[C@]1(C(=O)N2C[C@@H]3C[C@H]2CN3C(=O)CCC(F)(F)F)CC[C@@H](NC2CCOCC2)C1 | 1 | –
3.1 | 0.283 | – | CC(C)[C@]1(C(=O)N2C[C@@H]3C[C@H]2CN3C(=O)OC2CCCC2)CC[C@@H](NC2CCOCC2F)C1 (stereo partly specified) | 0 | –
– | > 2 | – | CCC(=O)N1C[C@@H]2C[C@H]1CN2C(=O)[C@@]1(C(C)C)CC[C@@H](NC2CCOCC2)C1 | 6 | Activity [9]: 28%
38.4 | 0.35 | – | CC(C)[C@]1(C(=O)N2C[C@@H]3C[C@H]2CN3C(=O)C2CCC2)CC[C@@H](NC2CCOCC2F)C1 (stereo partly specified) | 17 | –
4.3 | 0.467 | – | CC(C)COC(=O)N1C[C@@H]2C[C@H]1CN2C(=O)[C@@]1(C(C)C)CC[C@@H](NC2CCOCC2F)C1 (stereo partly specified) | 0 | –

IC50 [2] [nM] | half-life at 1 µM [3] [h] | IC50 [8] [nM] | Compound | inhibition at 10 µM [1] [%] | also measured
– | > 2 | – | CC(C)[C@]1(C(=O)N2C[C@@H]3C[C@H]2CN3C(=O)C2CCOCC2)CC[C@@H](NC2CCOCC2)C1 | 0 | Activity [9]: 46%
– | > 2 | 36.9 | CC(C)[C@]1(C(=O)N2C[C@@H]3C[C@H]2CN3C(=O)CC(C)(C)C)CC[C@@H](NC2CCOCC2)C1 | 5.7 | –
– | > 2 | – | CC(C)[C@]1(C(=O)N2C[C@@H]3C[C@H]2CN3C(=O)C(C)(C)C)CC[C@@H](NC2CCOCC2)C1 | 2 | Activity [9]: 23%
– | – | – | CC(C)[C@]1(C(=O)N2CCN(C(=O)OC(C)(C)C)CC2)CC[C@@H](NC2CCOCC2)C1 | – | Activity [10]: 24%
12 | 1.57 | 6.5 | CO[C@@H]1COCC[C@@H]1N[C@@H]1CC[C@@](C(=O)N2C[C@@H]3C[C@H]2CN3C(=O)c2ccccc2)(C(C)C)C1 | 7.8 | –
17.3 | > 2 | – | CC(C)[C@]1(C(=O)N2C[C@@H]3C[C@H]2CN3C(=O)CCC(F)(F)F)CC[C@@H](NC2CCOCC2F)C1 (stereo partly specified) | 5 | Papp B→A [5]: 5.3 ×10⁻⁶ cm/s; efflux ratio [6]: 0.6; Papp A→B [7]: 8.35 ×10⁻⁶ cm/s
– | > 2 | 11.7 | CO[C@@H]1COCC[C@@H]1N[C@@H]1CC[C@@](C(=O)N2C[C@@H]3C[C@H]2CN3C(=O)C2CCC2)(C(C)C)C1 | 4 | –
13.9 | > 2 | – | CC(C)[C@]1(C(=O)N2C[C@@H]3C[C@H]2CN3C(=O)C2CCCC2)CC[C@@H](NC2CCOCC2F)C1 (stereo partly specified) | 3 | –
24.2 | > 2 | 17 | CO[C@@H]1COCC[C@@H]1N[C@@H]1CC[C@@](C(=O)N2C[C@@H]3C[C@H]2CN3C(=O)CC(C)(C)C)(C(C)C)C1 | 0 | –
– | > 2 | 5 | CC(C)[C@]1(C(=O)N2C[C@@H]3C[C@H]2CN3C(=O)OC(C)(C)C)CC[C@@H](NC2CCOCC2)C1 | 4.8 | –
– | – | 251 | CO[C@@H]1COCC[C@@H]1N[C@@H]1CC[C@@](C(=O)N2CCN(C(=O)OC(C)(C)C)CC2)(C(C)C)C1 | – | –
11.6 | 1.55 | – | CC(C)[C@]1(C(=O)N2C[C@@H]3C[C@H]2CN3C(=O)C2CCCCC2)CC[C@@H](NC2CCOCC2)C1 | 4 | –
– | > 2 | 32 | CC(C)[C@]1(C(=O)N2C[C@@H]3C[C@H]2CN3C(=O)C2CCC2)CC[C@@H](NC2CCOCC2)C1 | 6 | –
14.7 | 0.8 | – | CC(C)[C@]1(C(=O)N2C[C@@H]3C[C@H]2CN3C(=O)CC2CCCC2)CC[C@@H](NC2CCOCC2F)C1 (stereo partly specified) | 3 | –
– | 0.62 | 4.2 | CC(C)[C@]1(C(=O)N2C[C@@H]3C[C@H]2CN3C(=O)OC(C)(C)C)CC[C@@H](NC2CCOCC2F)C1 (stereo partly specified) | 6 | –
13 | > 2 | – | CC(CC(=O)N1C[C@@H]2C[C@H]1CN2C(=O)[C@@]1(C(C)C)CC[C@@H](NC2CCOCC2)C1)C(F)(F)F (stereo partly specified) | 5 | –
– | > 2 | – | CC(C)C(=O)N1C[C@@H]2C[C@H]1CN2C(=O)[C@@]1(C(C)C)CC[C@@H](NC2CCOCC2)C1 | 3.7 | Activity [9]: 40%
11.1 | > 2 | 8.5 | CO[C@@H]1COCC[C@@H]1N[C@@H]1CC[C@@](C(=O)N2C[C@@H]3C[C@H]2CN3C(=O)C2CCCC2)(C(C)C)C1 | 6.7 | –

— ChEMBL document CHEMBL1681706, “Design and synthesis of novel CCR2 antagonists: investigation of non-aryl/heteroaryl binding motifs” (Bioorg Med Chem Lett, 2011)
